RanGTP-Imp inh: inhibitors of RanGTP-importin-beta interaction, primary screen, biochemical, FRET, CFP-Ran, YFP-importin-beta, homogeneous; Ran GTPase (GTP-bound) - importin-beta complex; cell-free CFP-Ran/YFP-importin-beta FRET ratio; inhibition, % (no concentration beside the values); actives 1.1% (n = 300,000);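 active = more than half of the replicate wells show a fall in the fluorescence ratio signal beyond about 16%, limit read from the data, passing the limit was not always enough; inconclusive = exactly half of the replicate wells pass the set limit; inactive = fewer than half of replicates pass the limit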
Rce1 inhib: yeast Rce1p protease inhibitors, primary screen, biochemical, fluorescence, cell-free homogeneous; CAAX prenyl protease 2 (Saccharomyces cerevisiae (strain ATCC 204508 / S288c)), Q03530; yeast membranes, quenched prenylated peptide cleavage fluorescence; calls only; actives 0.27% (n = 290,000); AID 2563, 2010;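 active = fall in fluorescence gain of 50% or more versus controls, with final raw signal at or below 3038400; inconclusive = same 50% fall but final raw signal above 3038400; inactive = fall in fluorescence gain under 50%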
Target sequence (Q03530 whole entry, looked up): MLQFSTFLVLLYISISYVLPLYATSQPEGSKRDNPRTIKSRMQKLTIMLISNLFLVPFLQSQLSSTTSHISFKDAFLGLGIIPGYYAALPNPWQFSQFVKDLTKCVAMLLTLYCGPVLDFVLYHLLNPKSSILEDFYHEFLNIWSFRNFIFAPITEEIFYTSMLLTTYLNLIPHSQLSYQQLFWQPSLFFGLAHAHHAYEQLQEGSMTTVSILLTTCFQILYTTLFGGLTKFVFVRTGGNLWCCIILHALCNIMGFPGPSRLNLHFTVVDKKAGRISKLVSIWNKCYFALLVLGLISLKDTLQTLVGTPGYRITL
Platelet DG rel: inhibitors of platelet dense granule secretion, primary screen, cell-based, MLPCN, human platelets; inhibition, %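 (compounds screened at 7.5 µM in platelet-rich plasma)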; AID 1663, 2009; human platelet-rich plasma, SFLLRN dense granule ATP release, luminescence; actives 0.22% (n = 300,000);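 active = mean replicate score, as percent of positive control, at or above 50; inconclusive = mean below 50 but at least one replicate at or above 50; inactive = mean and every replicate below 50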
Runt-SMMHC FRET: inhibitors of RUNX1 Runt–CBFb-SMMHC binding, primary screen, biochemical, FRET, Cerulean-Runt, Venus-CBFb-SMMHC, uHTS | Cerulean-Runt/Venus-CBFb-SMMHC FRET ratio 530/480, 1 h | AID 1434, 2008 | inhibition, % at 20 µM | Runt-related transcription factor 1 (Homo sapiens) + Core-binding factor subunit beta … | actives 0.74% (n = 220,000);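 active = mean inhibition across duplicate retests at 20 µM reaching about 50%, limit read from the data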;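 also: inhibitors lower the FRET ratio by blocking Runt binding to CBFb-SMMHC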
Runt-CBFb FRET: inhibitors of RUNX1 Runt–CBFb binding, primary screen, biochemical, FRET, Cerulean-Runt, Venus-CBFb, uHTS; Runt-related transcription factor 1 (Homo sapiens) + Core-binding factor subunit beta …; Cerulean-Runt/Venus-CBFb FRET ratio 530/480, 1 h; inhibition, % at 20 µM; actives 0.46% (n = 220,000);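 active = inhibition over about 50% at 20 µM in the single-dose screen, limit read from the data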
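test system = Cerulean-tagged RUNX1 Runt domain (FRET donor) fusion protein | reagent = Venus-CBFb binding partner, 100 nM | incubation = protein complex preformed 1 h, compound exposure 1 h, room temperature, dark | detection = FRET fluorescence | read-out basis = loss of energy transfer signal | controls = 5 µM unlabeled CBFb as full-inhibition high control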
A number is an active result; i = inactive; ? = inconclusive; nt = not tested or not shown; + = active, no number. This is a sample that favours compounds with a hit; in the whole collection about 1.8% have one here.

SMILES	RanGTP-Imp inh	Rce1 inhib	Platelet DG rel	Runt-SMMHC FRET	Runt-CBFb FRET
CCCn1c(C)cc(C(=O)COC(=O)c2cc(S(=O)(=O)NCC(C)C)c(Cl)cc2Cl)c1C	i	i	i	i	i
COC(C/C=C\[C@@H](O)[C@H](C)OCc1ccccc1)OC	i	i	i	nt	nt
CN(C)CCCN(Cc1ccccc1)C(=S)Nc1ccc(OC(F)F)cc1	18	i	i	i	i
CC(C)Oc1ccc(C(=O)Nc2c3c(nn2C(C)(C)C)CS(=O)(=O)C3)cc1	i	i	i	nt	nt
c1ccc(N2CCN(c3nc4ccccc4n4nnnc34)CC2)cc1	44	i	i	i	i
COc1cccc(CNc2ccc([N+](=O)[O-])c(NCC(=O)O)n2)c1	i	i	i	i	i
COc1cccc(/C=C2\SC(=S)N(CCCC(=O)N(CCO)c3ccccc3)C2=O)c1	i	i	i	nt	nt
N#CC12COC3(CCCCC3C1(C#N)C#N)OC2=N (stereo not given)	33.2	i	i	i	i
Cc1c(C(=O)Nc2ccccc2F)sc2ncn(CC(=O)N3CCCCC3)c(=O)c12	i	i	i	nt	nt
O=C(Cc1cc(=O)oc2cc(O)ccc12)NC(Cc1ccc(Cl)cc1)C(=O)O (stereo not given)	50	?	i	nt	nt
COC(=O)c1cc(C)nc(N)c1C#N	i	i	i	i	i
CC1(c2ccc(OCC#N)cc2)C=C(c2ccc(OCC#N)cc2)n2nc(C(F)(F)F)nc2N1 (stereo not given)	i	+	i	i	i
N=c1oc2cc(O)ccc2cc1C(=O)Nc1ccc(F)cc1	171	i	i	nt	nt
COC(=O)c1ccccc1NC(=O)Nc1ccc(C(=O)N2CCCC2)cc1	i	i	i	i	i
CCC(=O)Oc1ccc2c(c1)O/C(=C\c1ccco1)C2=O	i	i	i	81	i
CC1(C(=O)N(CC(=O)NC2CCCC2)Cc2ccco2)CC(=O)N=C2C=CC=CN21 (stereo not given)	i	+	i	i	i
O=C(CSc1nccc(=O)[nH]1)Nc1cccc(S(=O)(=O)N2CCOCC2)c1	i	i	i	i	i
CCCC1OC23CCCCC2C(C#N)(C(=N)O3)C1(C#N)C#N (stereo not given)	33.3	i	i	i	i
CCOC(=O)c1c(NC(=O)Cc2ccccc2)sc2c1CCN(C)C2	76	i	i	nt	nt
CCn1cc(/C=C(\NC(=O)c2ccccc2)C(=O)N2CCOCC2)c2ccccc21	i	+	i	nt	nt
CCN(CC)c1ccc(/C=N/NC(=O)C(O)(c2ccccc2)c2ccccc2)o1	?	+	i	i	i
CC(=O)Nc1ccc(S(=O)(=O)Nc2nc3ccccc3nc2-n2ccc(=NC(=O)c3ccc(F)cc3)cc2)cc1	i	i	i	i	i
CNC(=S)N/N=C(\C)c1ccc(C)c(C)c1	i	i	i	i	i
CN1CCc2c(sc(NC(=O)C3CCCCC3)c2C(N)=O)C1	147.2	i	i	nt	nt
CC(C)(C)OC(=O)N1CCC(c2c(C(=O)NCC3CCN(C4CCCC4)C3)cnn2-c2cccc(Cl)c2)CC1 (stereo not given)	i	i	i	nt	nt
SMILES	RanGTP-Imp inh	Rce1 inhib	Platelet DG rel	Runt-SMMHC FRET	Runt-CBFb FRET
COc1ccccc1N/C=C/c1onc(C)c1[N+](=O)[O-]	i	i	64	i	i
N#Cc1c(=O)c2nc(NCc3ccccc3)ncc2n2ccccc12	38	nt	i	i	i
O=S(=O)(Nc1nc2ccccc2nc1Nc1ccc(N2CCOCC2)cc1)c1cc(Cl)ccc1Cl	37	i	i	i	i
Oc1ccc(-c2cn3cc(C(F)(F)F)ccc3n2)cc1	i	+	i	i	i
CCOC(=O)c1c2ccc(OCC(=O)N/N=C/c3ccc(C)cc3)cc2n2ccccc12	29	i	i	i	i
O=C(CCN1CCN(S(=O)(=O)c2cccc([N+](=O)[O-])c2)CC1)Nc1ccccc1F	i	i	i	nt	nt
CC(=O)c1ccc(-c2ccc(C(=O)N3CCN(c4ccc(F)cc4)CC3)o2)cc1	i	i	i	i	i
Cc1ccc(N2C(=O)C3C4C=CC(CC4)C3C2=O)cc1[N+](=O)[O-] (stereo not given)	i	i	i	nt	nt
CN(C)S(=O)(=O)N1CCN(C(=O)c2ccc3c(c2)OCO3)CC1	i	i	i	nt	nt
COc1ccc(C2c3c(ncn(CCCO)c3=N)Oc3ccc4ccccc4c32)cc1 (stereo not given)	i	+	i	i	i
Cc1ccc(C(=O)NCCNC(=O)c2ccc(F)cc2)cn1	?	i	i	nt	nt
CN1/C(=C\C(=O)c2cccc([N+](=O)[O-])c2)Sc2ccccc21	i	nt	i	nt	nt
CCOC(=O)C1CCN(CCC(=O)Nc2ccc(Br)c(C)c2)CC1	i	i	i	nt	nt
CCOC(=O)c1c(NC(=S)Nc2ccc(Cl)cc2)sc2c1CCN(C)C2	nt	nt	nt	164	98
CC1CCCCC1NC(=O)CN1C(=O)c2cccc(N)c2C1=O (stereo not given)	i	i	i	85.9	i
COc1ccc(C2c3ccc(O)cc3Oc3ncn(CCN4CCOCC4)c(=N)c32)cc1 (stereo not given)	i	i	i	i	i
CCOC(=O)c1c2ccc(OCC(=O)NN)cc2n2ccccc12	66	i	i	86	i
C=CCNC(=O)C(C#N)c1nc2ccccc2nc1N1CCCCCC1 (stereo not given)	73.7	i	i	65.0	i
O=C(c1ccc(F)cc1)C1CCN(Cc2ccc(F)cc2)CC1	i	i	i	nt	nt
Cc1ccc(OCC(=O)N/N=C/c2cn(C)c3ccccc23)cc1	i	i	i	i	i
CC(=O)c1cccc(NC(=O)Nc2ccc3c(c2)OCO3)c1	nt	i	nt	nt	nt
CCOC(=O)c1c(NC(=O)CSc2nnc(C)s2)sc2c1CCN(C)C2	27	i	i	135	79
Cc1ccnc(NC(=O)c2ccc3[nH]c(=O)c(=O)[nH]c3c2)c1	i	i	i	nt	nt
CC(C)(C)c1cc[n+](-c2[nH]c(=O)sc2/C=N/N=C(\[O-])c2cccnc2)cc1	i	i	i	nt	nt
Nc1c(C(=O)OCC2CCCO2)c2nc3ccccc3nc2n1C1CCCCC1 (stereo not given)	i	i	i	67.3	i
SMILES	RanGTP-Imp inh	Rce1 inhib	Platelet DG rel	Runt-SMMHC FRET	Runt-CBFb FRET
COCCNC(=S)NCc1ccc2[nH]c3c(c2c1)CCCC3	19.3	i	i	i	i
CC(C)N1C(=O)S/C(=C\c2ccc(-c3ccc(Cl)c(C(=O)O)c3)o2)C1=O	26	i	i	nt	nt
COc1ccc(NC(=O)c2nc3nc(C)cc(C(F)F)n3n2)cc1OC	i	i	68	i	i
C/C(=N\NC(=O)c1ccc2c(c1)OCCO2)c1ccccc1	i	i	71	i	i
Cc1ccc(CSc2ncnc3ccccc23)cc1	i	i	i	i	i
COC(C/C=C/[C@@H](O)[C@H](C)OCc1ccccc1)OC	i	+	i	nt	nt
CCOc1ccc2nc(NCCCNS(=O)(=O)c3ccc(F)cc3)c(C#N)cc2c1	132	i	i	nt	nt
COc1cc2c(cc1OC)-c1cc(Nc3ccc(F)cc3)nc(=O)n1CC2	i	i	95	nt	nt

High-throughput results deposited in PubChem BioAssay by several laboratories.
